Experimental data from ChEMBL document CHEMBL5316280, “Development of N-(1-Adamantyl)benzamides as Novel Anti-Inflammatory Multitarget Agents Acting as Dual Modulators of the Cannabinoid CB2 Receptor and Fatty Acid Amide Hydrolase” (J Med Chem, 2023).
Calls of active or inactive are those of the source. No cut-off for these calls is given here.

What was measured:
[1] = target: T1, Fatty-acid amide hydrolase 1 (Homo sapiens, UniProt O00519); test: Inhibition of recombinant human FAAH using AMC-AA as substrate preincubated for 10 mins followed by substrate addition measured after 2 hrs by fluorometric assay
T1 sequence (O00519 whole entry): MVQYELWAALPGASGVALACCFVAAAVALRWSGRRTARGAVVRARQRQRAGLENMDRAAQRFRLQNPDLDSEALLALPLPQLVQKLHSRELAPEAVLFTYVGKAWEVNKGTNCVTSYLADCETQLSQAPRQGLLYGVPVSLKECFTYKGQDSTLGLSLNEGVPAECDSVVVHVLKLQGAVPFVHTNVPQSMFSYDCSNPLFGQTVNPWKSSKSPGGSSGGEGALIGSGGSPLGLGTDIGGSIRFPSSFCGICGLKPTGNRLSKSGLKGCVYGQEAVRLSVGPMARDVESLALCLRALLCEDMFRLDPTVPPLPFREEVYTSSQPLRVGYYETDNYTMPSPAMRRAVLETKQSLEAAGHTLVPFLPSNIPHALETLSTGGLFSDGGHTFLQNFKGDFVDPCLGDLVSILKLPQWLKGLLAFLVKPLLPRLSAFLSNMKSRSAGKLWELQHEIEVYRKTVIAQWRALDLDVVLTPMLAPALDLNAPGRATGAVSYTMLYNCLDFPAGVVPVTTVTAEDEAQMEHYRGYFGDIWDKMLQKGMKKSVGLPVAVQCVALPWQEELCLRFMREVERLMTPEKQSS
How it was run: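 Human recombinant FAAH preincubated with inhibitor at various concentrations in Tris-HCl 125 mM, Na₂EDTA 1 mM, pH 9.0, 10 min at room temperature with shaking. AMC-AA substrate then added (1 µM final); fluorescence read every 30 s for 2 h at 37 °C (ex 340/em 450 nm). Percent inhibition from no-inhibitor controls and no-enzyme blanks; IC50 from at least three independent runs in triplicate.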

THP-1 [2] = test: Antiinflammatory activity in human THP-1 monocytes assessed as increase in IL-10 level incubated for 24 hrs by ELISA based qRT-PCR analysis; assay type: functional, cell-based
How it was run: (§1)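 THP-1 cells were seeded at 1 x 10⁵ cells/ml for 48 h. For macrophages, cells were differentiated with 0.01 µM PMA for 48 h; monocytes received no PMA. Cells were then given 24 h with or without 10 µg/ml LPS, plus ligands alone or with the CB2R inverse agonist JTE907 (10 µM). Cytokines were measured in 5 µL supernatant (from 1 x 10⁴ cells) by ProQuantum immunoassay, read as pg/ml from kit titration curves; n=3.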

Cannabinoid receptor 2 [3] = target: T2, Cannabinoid receptor 2 (Homo sapiens, UniProt P34972); test: Agonist activity at human CB2 receptor overexpressed in CHO-K1 cells assessed as cAMP level incubated for 30 mins by luminescence based assay; assay type: functional, cell-based
T2 sequence (P34972 whole entry): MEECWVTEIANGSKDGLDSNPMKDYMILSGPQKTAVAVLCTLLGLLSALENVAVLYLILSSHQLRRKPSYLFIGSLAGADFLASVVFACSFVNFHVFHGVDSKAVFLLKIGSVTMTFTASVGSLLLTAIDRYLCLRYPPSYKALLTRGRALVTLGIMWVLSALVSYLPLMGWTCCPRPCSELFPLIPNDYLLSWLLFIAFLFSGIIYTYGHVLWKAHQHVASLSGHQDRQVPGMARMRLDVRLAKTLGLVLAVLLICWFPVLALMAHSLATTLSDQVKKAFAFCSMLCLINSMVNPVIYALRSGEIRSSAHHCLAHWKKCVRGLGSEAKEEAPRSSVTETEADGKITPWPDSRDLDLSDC
How it was run: (§2)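 CHO-K1 cells overexpressing human CB2R were plated at 30 000 cells/well and held overnight at 37 °C, 5% CO2. Test samples were added as dose–response solutions with NKH-477 to stimulate adenylate cyclase, then incubated 30 min at 37 °C. cAMP was detected by luminescence after cell lysis. Values were normalized to NKH-477 alone as 100% response. Three independent experiments were run in triplicate.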

Cannabinoid receptor 2 [4] = target: T2, Cannabinoid receptor 2; test: Agonist activity at human CB2 receptor overexpressed in CHO-K1 cells assessed as cAMP level incubated for 30 mins by luminescence based assay relative to control; assay type: functional, cell-based; details: filed as agonist; how it was run: as §2
THP-1 [5] = test: Antiinflammatory activity in human THP-1 macrophages assessed as increase in IL-4 level incubated for 24 hrs by ELISA based qRT-PCR analysis; assay type: functional, cell-based; how it was run: as §1
THP-1 [6] = test: Antiinflammatory activity in human THP-1 monocytes assessed as increase in IL-4 level incubated for 24 hrs by ELISA based qRT-PCR analysis; assay type: functional, cell-based; how it was run: as §1
Cannabinoid receptor 2 [7] = target: Cannabinoid receptor 2 (Mus musculus, UniProt P47936); test: Agonist activity at mouse CB2 receptor transfected in CHO-K1 cells assessed as beta2-arrestin recruitment incubated for 90 mins by luminescence based assay; assay type: functional, cell-based
Chain of Cannabinoid receptor 2 (Mus musculus, UniProt P47936) (P47936 whole entry): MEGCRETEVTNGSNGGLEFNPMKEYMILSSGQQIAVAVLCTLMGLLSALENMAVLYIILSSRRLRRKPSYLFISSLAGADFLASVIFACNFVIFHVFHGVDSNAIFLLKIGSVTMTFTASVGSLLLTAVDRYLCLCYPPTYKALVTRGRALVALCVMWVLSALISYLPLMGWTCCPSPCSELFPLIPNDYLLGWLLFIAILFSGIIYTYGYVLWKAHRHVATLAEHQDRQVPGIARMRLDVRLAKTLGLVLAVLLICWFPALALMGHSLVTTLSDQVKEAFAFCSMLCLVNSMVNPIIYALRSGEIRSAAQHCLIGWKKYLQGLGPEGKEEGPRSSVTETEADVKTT
How it was run: (§3)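 PathHunter eXpress kit using mouse CB2 receptor in CHO-K1 cells. Cells were seeded 48 h before the assay in kit medium. Compounds in cell plating reagent were incubated 90 min at 37 °C, 5% CO2. Working detection solution was then added for 60 min at room temperature to read β-arrestin recruitment.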

[8] = target: Cannabinoid receptor 2 (Mus musculus) (UniProt P47936); test: Agonist activity at mouse CB2 receptor transfected in CHO-K1 cells assessed as beta2-arrestin recruitment incubated for 90 mins by luminescence based assay relative to control; assay type: functional, cell-based; how it was run: as §3
Chain of Cannabinoid receptor 2 (Mus musculus) (P47936 whole entry): as above

THP-1 [9] = test: Antiinflammatory activity in human THP-1 macrophages assessed as decrease in IL-6 level incubated for 24 hrs by ELISA based qRT-PCR analysis; assay type: functional, cell-based; how it was run: as §1
THP-1 [10] = test: Antiinflammatory activity in human THP-1 monocytes assessed as decrease in TNFalpha level incubated for 24 hrs by ELISA based qRT-PCR analysis; assay type: functional, cell-based; how it was run: as §1
THP-1 [11] = test: Antiinflammatory activity in human THP-1 macrophages assessed as decrease in TNFalpha level incubated for 24 hrs by ELISA based qRT-PCR analysis; assay type: functional, cell-based; how it was run: as §1
THP-1 [12] = test: Antiinflammatory activity in human THP-1 monocytes assessed as decrease in IL-1beta level incubated for 24 hrs by ELISA based qRT-PCR analysis; assay type: functional, cell-based; how it was run: as §1
THP-1 [13] = test: Antiinflammatory activity in human THP-1 macrophages assessed as decrease in IL-1beta level incubated for 24 hrs by ELISA based qRT-PCR analysis; assay type: functional, cell-based; how it was run: as §1
THP-1 [14] = test: Antiinflammatory activity in human THP-1 macrophages assessed as increase in IL-10 level incubated for 24 hrs by ELISA based qRT-PCR analysis; assay type: functional, cell-based; how it was run: as §1
THP-1 [15] = test: Antiinflammatory activity in human THP-1 monocytes assessed as decrease in TNFalpha level incubated for 24 hrs in presence of […] by ELISA based qRT-PCR analysis; assay type: functional, cell-based; how it was run: as §1
THP-1 [16] = test: Antiinflammatory activity in human THP-1 monocytes assessed as decrease in IFNgamma level incubated for 24 hrs in presence of […] by ELISA based qRT-PCR analysis; assay type: functional, cell-based; how it was run: as §1
THP-1 [17] = test: Antiinflammatory activity in human THP-1 monocytes assessed as decrease in IL-1beta level incubated for 24 hrs in presence of […] by ELISA based qRT-PCR analysis; assay type: functional, cell-based; how it was run: as §1
THP-1 [18] = test: Antiinflammatory activity in human THP-1 macrophages assessed as increase in IL-4 level incubated for 24 hrs in presence of […] by ELISA based qRT-PCR analysis; assay type: functional, cell-based; how it was run: as §1
THP-1 [19] = test: Antiinflammatory activity in human THP-1 monocytes assessed as increase in IL-10 level incubated for 24 hrs in presence of […] by ELISA based qRT-PCR analysis; assay type: functional, cell-based; how it was run: as §1
Cannabinoid receptor 1 = Cannabinoid receptor 1 (Homo sapiens, UniProt P21554); test: […] human CB1 receptor in CHO cells incubated for 15 mins by plate reader analysis relative to control; assay type: cell-based
Chain of Cannabinoid receptor 1 (P21554 whole entry): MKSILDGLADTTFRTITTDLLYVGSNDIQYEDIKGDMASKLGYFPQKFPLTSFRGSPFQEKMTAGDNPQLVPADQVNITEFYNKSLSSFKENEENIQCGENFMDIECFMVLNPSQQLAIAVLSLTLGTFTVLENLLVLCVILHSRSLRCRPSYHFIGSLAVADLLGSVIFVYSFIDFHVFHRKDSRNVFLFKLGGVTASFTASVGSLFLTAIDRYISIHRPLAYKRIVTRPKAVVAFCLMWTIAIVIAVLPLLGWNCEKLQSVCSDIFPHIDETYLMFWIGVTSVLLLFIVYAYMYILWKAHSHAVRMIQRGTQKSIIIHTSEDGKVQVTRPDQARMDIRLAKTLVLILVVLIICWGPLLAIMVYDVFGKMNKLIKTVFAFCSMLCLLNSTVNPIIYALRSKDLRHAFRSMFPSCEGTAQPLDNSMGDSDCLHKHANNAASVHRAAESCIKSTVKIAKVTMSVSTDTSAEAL
How it was run: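 CHO-CB1 C3 cells (human CB1) were seeded at 8000 cells/well in medium with dialyzed FBS and preincubated 15 min at 37 °C. Compounds or the CP55940 control were added for 15 min at 37 °C, then forskolin 10 µM for 5 min. cAMP was read by HTRF after 1 h at room temperature (λex 320 nm, λem 620-665 nm).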

| SMILES | IC50 [1] [nM] | Activity (THP-1 [2]) | EC50 (Cannabinoid receptor 2 [3]) [nM] | Emax (Cannabinoid receptor 2 [4]) [%] | Activity (THP-1 [5]) | Activity (THP-1 [6]) | EC50 (Cannabinoid receptor 2 [7]) [nM] | Emax [8] [%] | Activity (THP-1 [9]) | Activity (THP-1 [10]) | Activity (THP-1 [11]) | Activity (THP-1 [12]) | Activity (THP-1 [13]) | Activity (THP-1 [14]) | Activity (THP-1 [15]) | Activity (THP-1 [16]) | Activity (THP-1 [17]) | Activity (THP-1 [18]) | Activity (THP-1 [19]) | Emax (Cannabinoid receptor 1) [%] |
| --- | --- | --- | --- | --- | --- | --- | --- | --- | --- | --- | --- | --- | --- | --- | --- | --- | --- | --- | --- | --- |
| CCCCCOc1ccccc1C(=O)NC12CC3CC(CC(C3)C1)C2 | 6200 | Active | 86.9 | 95.3 | Active | Active | 23.8 | 34.5 | Active | Active | Active | inactive | Active | Active | inactive | inactive | inactive | inactive | inactive | 100 |
| O=C(NC12CC3CC(CC(C3)C1)C2)c1ccccc1OCC1CCCCC1 | 3400 | Active | 283 | 90.1 | Active | Active | 10.7 | 5.5 | Active | Active | Active | Active | Active | Active | inactive | inactive | inactive | inactive | inactive | 75 |
| O=C(NC12CC3CC(CC(C3)C1)C2)c1ccccc1OCc1ccccc1 | 4000 | Active | 124 | 96.3 | Active | Active | 51.8 | 12.6 | inactive | Active | Active | Active | Active | Active | inactive | inactive | inactive | inactive | inactive | 100 |
